Published values gathered from unrelated publications.
Each line is one published result; the experiments were not run side by side.
Read-out: haemolysis
Species: human

Oc1ccc(Cl)cc1C=NNc1nc(-c2ccc(F)cc2)cs1  haemolysis (10 µM; 30 min; pH 7.4): 3.11%
C[C@@H]1[C@H](O)[C@@H](C)/C=C/C=C/C=C/C=C/C=C/C=C/C=C/[C@H](O[C@@H]2O[C@H](C)[C@@H](O)[C@H](N)[C@@H]2O)C[C@@H]2O[C@](O)(C[C@@H](O)C[C@@H](O)[C@H](O)CC[C@@H](O)C[C@@H](O)CC(=O)O[C@H]1C)C[C@H](O)[C@H]2C(=O)O  haemolysis (8 µg/mL; 1 h): 102%
CCN(CC)CCCC(C)Nc1ccnc2cc(Cl)ccc12 (stereo not shown)  haemolysis (100 mM; 45 min): 28.7%
O=C(O)CN(CCN(CC(=O)O)CC(=O)O)CC(=O)O  haemolysis (200 µM; 1 h; pH 7.2): ≤ 1%
OC(Cn1cncn1)(Cn1cncn1)c1ccc(F)cc1F  haemolysis (2 µg/mL; 1 h): 3.79%
C=C1CC[C@@H]2[C@](C)(CCC[C@]2(C)C(=O)O)[C@H]1CC/C(C)=C/C(=O)O  haemolysis (350 µg/mL; 3 h): 50%
Cc1ccc(C=NNc2nc(-c3ccc(F)cc3)cs2)c(Br)c1  haemolysis (100 µM; 30 min; pH 7.4): 31.6%
c1ccc(CN(CCN(Cc2ccccn2)Cc2ccccn2)Cc2ccccn2)nc1  haemolysis (200 µM; 1 h; pH 7.2): ≤ 1%
COc1c(F)cccc1C=NNc1nc(-c2ccc(F)cc2)cs1  haemolysis (50 µM; 30 min; pH 7.4): 20%
C=C1CC[C@@H]2C(C)(C)CCC[C@@]2(C)[C@@H]1CC/C(C)=C/C(=O)OC  haemolysis (500 µg/mL; 3 h): 50%
CCCCCCCCCCCCNCc1ccc(CNC(=O)c2csc3nc[nH]c(=O)c23)cc1  haemolysis (100 µM; 1 h): ~3%
Fc1ccc(-c2csc(NN=Cc3cccs3)n2)cc1  haemolysis (10 µM; 30 min; pH 7.4): 11.4%
NCCc1ccc(Oc2ccc(-c3noc(-c4ccc(O)cc4)n3)cc2)cc1  haemolysis (4 µg/mL; 1 h): 2.5%
